Legend:
[1] = target: Tyrosine 3-monooxygenase (Rattus norvegicus) (UniProt P04177); conditions: Brain, at 250 mg/kg
[2] = target: Sodium-dependent dopamine transporter (Rattus norvegicus) (UniProt P23977); conditions: Brain, at 5 mg/kg
[3] = target: T1, Dopamine receptor D2 and D3 (Rattus norvegicus) (UniProt P19020+P61169); conditions: Brain, at 0.04 mg/kg
Rattus norvegicus [4] = test: Effect on compound specific binding to dopamine release in rat brain upon pre-treatment with 0.5 mg/kg amphetamine; assay type: functional
Outline: (§1)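 Male Sprague-Dawley rats (230-280 g), groups of 4-5, given the challenge agent in saline (1 mL/kg, iv unless otherwise stated) 25-30 min before tail-vein [11C] tracer, 25-30 MBq (1-2 nmol) in buffered saline. A saline control group was run each time. Killed 60 min post-injection. Striatum and cerebellum counted by gamma counter. Specific binding = (%ID/g striatum − %ID/g cerebellum)/%ID/g cerebellum.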

[5] = Percent change in rat brain dopamine D2/sigma receptor binding after in rat brain after 1 mg/kg haloperidol treatment; assay type: functional
Outline: as §1

[6] = target: Sigma non-opioid intracellular receptor 1 (Rattus norvegicus) (UniProt Q9R0C9); conditions: Brain, at 1 mg/kg
[7] = target: Sodium-dependent dopamine transporter (Rattus norvegicus) (UniProt P23977); conditions: Brain, at 1 mg/kg
[8] = target: T1, Dopamine receptor D2 and D3 (Rattus norvegicus); conditions: Brain, at 1 mg/kg
[9] = target: Sodium-dependent dopamine transporter (Rattus norvegicus) (UniProt P23977); conditions: Brain, at 0.5 mg/kg
Rattus norvegicus [10] = test: Effect on compound specific binding to dopamine release in rat brain upon pre-treatment with 0.1 mg/kg amphetamine; assay type: functional
Outline: as §1

[11] = target: Sodium-dependent dopamine transporter (Rattus norvegicus) (UniProt P23977); conditions: Brain, at 10 mg/kg
[12] = target: T1, Dopamine receptor D2 and D3 (Rattus norvegicus); conditions: Brain, at 0.2 mg/kg
Rattus norvegicus [13] = test: Effect on compound specific binding to dopamine release in rat brain upon pre-treatment with 1 mg/kg amphetamine; assay type: functional
Outline: as §1

[14] = target: T2, Alpha-2A adrenergic receptor (Rattus norvegicus) (UniProt P22909); conditions: Brain, at 0.1 mg/kg
T2 sequence (whole entry): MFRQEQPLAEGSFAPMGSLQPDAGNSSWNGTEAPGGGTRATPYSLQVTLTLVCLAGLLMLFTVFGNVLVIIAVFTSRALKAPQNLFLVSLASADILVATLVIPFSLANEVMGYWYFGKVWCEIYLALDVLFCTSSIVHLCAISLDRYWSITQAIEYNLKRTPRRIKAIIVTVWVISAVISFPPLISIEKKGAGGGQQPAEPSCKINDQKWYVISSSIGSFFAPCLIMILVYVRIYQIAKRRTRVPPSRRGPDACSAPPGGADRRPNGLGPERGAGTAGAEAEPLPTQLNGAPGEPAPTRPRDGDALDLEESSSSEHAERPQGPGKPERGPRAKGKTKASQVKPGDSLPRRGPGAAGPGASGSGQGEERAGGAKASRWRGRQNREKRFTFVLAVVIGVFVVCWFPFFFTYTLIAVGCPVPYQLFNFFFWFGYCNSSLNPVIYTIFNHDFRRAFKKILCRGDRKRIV

[15] = target: T2, Alpha-2A adrenergic receptor (Rattus norvegicus); conditions: Brain, at 2 mg/kg
Rattus norvegicus [16] = test: Effect on compound specific binding to rat brain upon pre-treatment with 2 mg/kg reserpine and 250 mg/kg AMPT; assay type: functional
Outline: (§2)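 Male Sprague-Dawley rats, four groups of five: reserpine (2 mg/kg sc) 24 h before tracer then AMPT (250 mg/kg ip) 1 h before; reserpine then saline; saline then AMPT; saline twice as controls. Tracer given iv via tail vein. Killed 60 min post-injection. Striatal and cerebellar %ID/g counted. Specific binding ratio = (striatum − cerebellum)/cerebellum.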

Rattus norvegicus [17] = test: Effect on compound specific binding to rat brain upon pre-treatment with 2 mg/kg reserpine; assay type: functional
Outline: as §2

[18] = target: Adrenergic receptor alpha-2 (Rattus norvegicus) (UniProt P22086+P19328+P22909); conditions: Brain, at 1 mg/kg
Rattus norvegicus [19] = test: Effect on compound specific binding to dopamine release in rat brain upon pre-treatment with 0.25 mg/kg amphetamine; assay type: functional
Outline: as §1

[20] = target: D(1A) dopamine receptor (Rattus norvegicus) (UniProt P18901); conditions: Brain, at 1 mg/kg
[21] = target: T1, Dopamine receptor D2 and D3 (Rattus norvegicus); conditions: Brain, at 0.01 mg/kg
Rattus norvegicus [22] = test: Effect on compound specific binding to dopamine release in rat brain upon pre-treatment with 4 mg/kg amphetamine; assay type: functional
Outline: as §1

[23] = target: T3, 5-hydroxytryptamine receptor 1A (Rattus norvegicus) (UniProt P19327); conditions: Brain, at 1 mg/kg
T3 sequence (whole entry): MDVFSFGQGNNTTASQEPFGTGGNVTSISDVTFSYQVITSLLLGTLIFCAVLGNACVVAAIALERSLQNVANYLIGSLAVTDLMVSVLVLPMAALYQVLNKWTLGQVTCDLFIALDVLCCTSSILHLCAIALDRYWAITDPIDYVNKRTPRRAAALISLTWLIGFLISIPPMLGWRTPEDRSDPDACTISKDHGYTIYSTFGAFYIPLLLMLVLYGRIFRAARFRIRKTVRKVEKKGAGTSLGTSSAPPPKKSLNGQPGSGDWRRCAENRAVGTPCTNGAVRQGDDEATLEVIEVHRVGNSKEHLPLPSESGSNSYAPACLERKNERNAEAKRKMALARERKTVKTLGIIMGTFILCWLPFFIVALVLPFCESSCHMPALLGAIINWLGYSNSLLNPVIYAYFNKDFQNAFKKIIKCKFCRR

Rattus norvegicus [24] = test: Effect on compound specific binding to dopamine release in rat brain upon pre-treatment with 2 mg/kg amphetamine; assay type: functional
Outline: as §1

[25] = target: Sodium-dependent dopamine transporter (Rattus norvegicus) (UniProt P23977); conditions: Brain, at 2 mg/kg
[26] = Percent change in rat brain dopamine D2/sigma receptor binding after in rat brain after 0.2 mg/kg haloperidol treatment; assay type: functional
Outline: as §1

T1 sequence (P19020 whole entry, looked up): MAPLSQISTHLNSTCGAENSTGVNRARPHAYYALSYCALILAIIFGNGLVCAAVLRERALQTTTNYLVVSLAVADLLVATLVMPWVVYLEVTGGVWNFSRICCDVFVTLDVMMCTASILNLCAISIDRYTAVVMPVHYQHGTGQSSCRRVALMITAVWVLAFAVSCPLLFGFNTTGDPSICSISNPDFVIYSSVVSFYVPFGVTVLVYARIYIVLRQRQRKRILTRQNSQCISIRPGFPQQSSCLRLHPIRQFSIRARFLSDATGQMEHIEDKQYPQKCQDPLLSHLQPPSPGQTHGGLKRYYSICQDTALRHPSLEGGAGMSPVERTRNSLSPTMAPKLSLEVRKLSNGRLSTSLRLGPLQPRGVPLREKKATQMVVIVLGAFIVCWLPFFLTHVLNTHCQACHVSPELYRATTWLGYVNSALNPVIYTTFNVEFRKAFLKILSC
T1 sequence (P61169 whole entry, looked up): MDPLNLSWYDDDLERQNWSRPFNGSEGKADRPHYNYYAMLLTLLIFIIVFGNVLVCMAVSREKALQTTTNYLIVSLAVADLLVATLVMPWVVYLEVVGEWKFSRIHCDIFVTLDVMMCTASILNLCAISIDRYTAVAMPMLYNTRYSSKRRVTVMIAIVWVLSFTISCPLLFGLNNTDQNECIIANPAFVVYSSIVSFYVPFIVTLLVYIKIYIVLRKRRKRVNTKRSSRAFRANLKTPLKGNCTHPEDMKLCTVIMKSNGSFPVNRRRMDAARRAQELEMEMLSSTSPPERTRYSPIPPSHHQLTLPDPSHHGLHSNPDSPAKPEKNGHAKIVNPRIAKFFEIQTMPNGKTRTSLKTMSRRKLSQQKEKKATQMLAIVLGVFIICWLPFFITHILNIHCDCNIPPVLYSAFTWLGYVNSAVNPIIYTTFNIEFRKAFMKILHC
Sequence of Sodium-dependent dopamine transporter (Rattus norvegicus) (P23977 whole entry): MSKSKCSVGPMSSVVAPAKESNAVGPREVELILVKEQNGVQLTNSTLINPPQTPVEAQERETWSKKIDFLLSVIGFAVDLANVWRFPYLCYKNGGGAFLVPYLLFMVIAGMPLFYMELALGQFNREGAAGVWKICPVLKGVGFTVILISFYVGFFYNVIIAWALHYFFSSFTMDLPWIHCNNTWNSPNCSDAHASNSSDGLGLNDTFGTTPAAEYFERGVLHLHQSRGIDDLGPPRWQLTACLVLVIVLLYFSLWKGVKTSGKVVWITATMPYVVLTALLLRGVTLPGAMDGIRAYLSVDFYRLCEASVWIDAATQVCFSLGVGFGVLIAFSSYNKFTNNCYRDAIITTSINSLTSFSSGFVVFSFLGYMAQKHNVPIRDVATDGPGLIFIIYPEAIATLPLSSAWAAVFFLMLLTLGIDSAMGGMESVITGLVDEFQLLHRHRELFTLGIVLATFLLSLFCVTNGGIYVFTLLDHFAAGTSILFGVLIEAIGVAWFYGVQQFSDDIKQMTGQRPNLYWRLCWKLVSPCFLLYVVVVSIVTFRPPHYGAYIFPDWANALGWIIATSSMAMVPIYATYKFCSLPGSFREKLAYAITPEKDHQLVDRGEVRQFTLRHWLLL
Sequence of Tyrosine 3-monooxygenase (Rattus norvegicus) (P04177 whole entry): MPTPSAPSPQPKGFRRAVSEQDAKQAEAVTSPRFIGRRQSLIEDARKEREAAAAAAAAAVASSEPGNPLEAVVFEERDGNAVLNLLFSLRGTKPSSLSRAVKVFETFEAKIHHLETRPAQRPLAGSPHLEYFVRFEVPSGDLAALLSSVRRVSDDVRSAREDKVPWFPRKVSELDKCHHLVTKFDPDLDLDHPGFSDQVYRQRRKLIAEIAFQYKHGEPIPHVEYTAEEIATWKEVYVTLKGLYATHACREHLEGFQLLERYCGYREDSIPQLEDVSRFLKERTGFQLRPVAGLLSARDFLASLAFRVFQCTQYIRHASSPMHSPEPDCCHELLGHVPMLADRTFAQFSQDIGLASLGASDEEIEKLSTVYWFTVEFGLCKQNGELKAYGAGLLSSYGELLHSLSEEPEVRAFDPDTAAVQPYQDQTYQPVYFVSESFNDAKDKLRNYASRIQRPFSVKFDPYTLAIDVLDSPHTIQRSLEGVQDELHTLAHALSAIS
Sequence of Sigma non-opioid intracellular receptor 1 (Rattus norvegicus) (Q9R0C9 whole entry): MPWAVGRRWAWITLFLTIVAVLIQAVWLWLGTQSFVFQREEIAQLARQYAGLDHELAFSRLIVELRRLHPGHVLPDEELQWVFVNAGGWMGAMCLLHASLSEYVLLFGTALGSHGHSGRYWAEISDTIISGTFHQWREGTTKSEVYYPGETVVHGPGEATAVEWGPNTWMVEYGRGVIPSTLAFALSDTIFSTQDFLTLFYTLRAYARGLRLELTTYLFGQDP
Sequence of Adrenergic receptor alpha-2 (Rattus norvegicus) (P19328 whole entry, looked up, one chain of several): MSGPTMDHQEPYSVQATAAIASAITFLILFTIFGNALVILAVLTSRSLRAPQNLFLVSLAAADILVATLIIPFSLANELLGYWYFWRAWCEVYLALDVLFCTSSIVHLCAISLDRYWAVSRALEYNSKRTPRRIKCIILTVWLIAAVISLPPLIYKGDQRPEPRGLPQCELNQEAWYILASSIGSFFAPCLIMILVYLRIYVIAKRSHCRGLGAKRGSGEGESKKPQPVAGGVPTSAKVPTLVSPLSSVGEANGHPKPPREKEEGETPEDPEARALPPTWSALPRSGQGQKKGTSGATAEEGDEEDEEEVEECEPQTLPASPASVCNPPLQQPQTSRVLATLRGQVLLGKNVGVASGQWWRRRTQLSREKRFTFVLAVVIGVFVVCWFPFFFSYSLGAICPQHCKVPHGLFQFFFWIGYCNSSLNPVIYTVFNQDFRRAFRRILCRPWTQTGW
Sequence of Adrenergic receptor alpha-2 (Rattus norvegicus) (P22086 whole entry, looked up, one chain of several): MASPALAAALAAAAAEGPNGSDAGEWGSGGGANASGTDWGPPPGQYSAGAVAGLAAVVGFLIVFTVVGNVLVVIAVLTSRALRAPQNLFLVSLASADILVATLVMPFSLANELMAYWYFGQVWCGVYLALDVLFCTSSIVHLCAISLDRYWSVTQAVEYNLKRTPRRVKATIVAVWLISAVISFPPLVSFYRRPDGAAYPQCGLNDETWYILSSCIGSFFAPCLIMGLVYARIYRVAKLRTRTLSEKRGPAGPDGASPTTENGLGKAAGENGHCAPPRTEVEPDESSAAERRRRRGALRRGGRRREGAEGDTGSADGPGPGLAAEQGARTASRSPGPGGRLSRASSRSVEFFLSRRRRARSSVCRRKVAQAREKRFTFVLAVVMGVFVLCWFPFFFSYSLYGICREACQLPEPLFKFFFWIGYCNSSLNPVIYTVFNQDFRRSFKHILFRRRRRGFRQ
Sequence of D(1A) dopamine receptor (Rattus norvegicus) (P18901 whole entry): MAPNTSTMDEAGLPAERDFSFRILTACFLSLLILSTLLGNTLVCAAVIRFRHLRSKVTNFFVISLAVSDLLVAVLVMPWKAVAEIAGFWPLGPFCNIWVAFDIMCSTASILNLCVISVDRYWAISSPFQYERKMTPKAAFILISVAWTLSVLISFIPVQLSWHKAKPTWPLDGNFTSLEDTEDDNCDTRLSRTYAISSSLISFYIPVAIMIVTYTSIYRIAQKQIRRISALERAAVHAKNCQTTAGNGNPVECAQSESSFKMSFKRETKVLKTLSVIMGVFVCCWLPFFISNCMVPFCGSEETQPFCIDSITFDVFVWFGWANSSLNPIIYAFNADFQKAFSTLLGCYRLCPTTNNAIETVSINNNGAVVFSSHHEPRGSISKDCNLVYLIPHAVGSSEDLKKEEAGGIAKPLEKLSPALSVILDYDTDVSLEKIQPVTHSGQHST

Which results are given for `CCCN1CCO[C@@H]2c3cc(O)ccc3CC[C@H]21` [NAXAGOLIDE]?
Change [1]: 31%; Change [2]: -57%; Change [3]: -39%; Change (Rattus norvegicus [4]): -19%; Change [5]: -95%; Change [6]: 22%; Change [7]: -42%; Change [8]: -93%; Change [9]: -43%; Change (Rattus norvegicus [10]): -2%; Change [11]: -73%; Change [12]: -80%; Change (Rattus norvegicus [13]): -17%; Change [14]: 10%; Change [15]: 13%; Change (Rattus norvegicus [16]): 34%; Change (Rattus norvegicus [17]): 30%; Change [18]: 30%; Change (Rattus norvegicus [19]): -1%; Change [20]: 11%; Change [21]: -22%; Change (Rattus norvegicus [22]): -38%; Change [23]: -14%; Change (Rattus norvegicus [24]): -30%; Change [25]: -57%; Change [26]: -91%

Source: ChEMBL document CHEMBL1139546, “Radiosynthesis and evaluation of [11C]-(+)-4-propyl-3,4,4a,5,6,10b-hexahydro-2H-naphtho[1,2-b][1,4]oxazin-9-ol as a potential radiotracer for in vivo imaging of the dopamine D2 high-affinity state with positron emission tomography” (2005)
